Assay results taken from ChEMBL document CHEMBL1154958, “Novel molecular hybrids of cinnamic acids and guanylhydrazones as potential antitubercular agents” (Bioorg Med Chem Lett, 2010).
In brackets after ≈: the same amount, converted by molar mass.

Legend:
[1] = tested on: Mycobacterium tuberculosis; experiment: Antituberculosis activity against Mycobacterium tuberculosis H37Rv after 7 days by resazurin microtiter assay; format: functional; conditions: 168 h
How it was run: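 H37Rv suspension seeded at 10⁵ cells/well in Middlebrook 7H9 broth. Compounds were serially diluted on the plate, and controls got matching DMSO. Plates were incubated at 37 °C for 7 days, then fresh 0.02% resazurin was added and plates incubated a further 48 h. MIC was the lowest concentration giving complete inhibition, read visually by colour.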

[2] = Cytotoxicity against african green monkey Vero C1008 cells assessed as cell viability at 2000 ug/ml after 72 hrs by MTT assay; format: cell-based; conditions: chlorocebus sabaeus, read-out: Activity
[3] = Cytotoxicity against african green monkey Vero C1008 cells assessed as cell viability at 1000 ug/ml after 72 hrs by MTT assay; format: cell-based; conditions: chlorocebus sabaeus, read-out: Activity
[4] = Cytotoxicity against african green monkey Vero C1008 cells assessed as cell viability at 31.25 ug/ml after 72 hrs by MTT assay; format: cell-based; conditions: chlorocebus sabaeus, read-out: Activity
[5] = Cytotoxicity against african green monkey Vero C1008 cells assessed as cell viability at 125 ug/ml after 72 hrs by MTT assay; format: cell-based; conditions: chlorocebus sabaeus, read-out: Activity
[6] = Cytotoxicity against african green monkey Vero C1008 cells assessed as cell viability at 62.5 ug/ml after 72 hrs by MTT assay; format: cell-based; conditions: chlorocebus sabaeus, read-out: Activity
[7] = Cytotoxicity against african green monkey Vero C1008 cells after 72 hrs by MTT assay; format: cell-based; conditions: chlorocebus sabaeus

SMILES | MIC [1] | viability at 72 h, 2000 ug/ml [2] | viability at 72 h, 1000 ug/ml [3] | viability at 72 h, 31.25 ug/ml [4] | viability at 72 h, 125 ug/ml [5] | viability at 72 h, 62.5 ug/ml [6] | CC50 at 72 h [7]
N=C(N)N/N=C/c1ccc(O)cc1 | 1120 µM (≈ 200 µg/mL) | – | – | – | – | – | –
O=C(O)/C=C/c1ccccc1 [CINNAMIC ACID] | 675 µM (≈ 100 µg/mL) | – | – | – | – | – | –
NNC(=O)c1ccncc1 [ISONIAZID] | 1.8 µM (≈ 0.247 µg/mL) | 23.1% | 31.7% | 99.3% | 95.5% | 98.5% | 5.83 mM
O=C(/C=C/c1ccccc1)Oc1ccccc1 [PHENYL CINNAMATE] | 502 µM (≈ 113 µg/mL) | – | – | – | – | – | –
